Compound in data set [1]: C=C(F)c1sc(CNCCCNc2cc(=O)c3ccccc3[nH]2)c(C)c1Br
The experiment in a line: Activity of Staphylococcus aureus MetRS G54A, A64P mutant by ATP:PPi exchange assay in presence of ATP. The method in brief:
(§1)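 Purified S. aureus MetRS (wild type or mutant; E. coli-expressed, ammonium sulfate cut, anion exchange) at 30 nM. ATP:PPi exchange at 30°C in 100 mM Tris-HCl pH 8.0, 5–10 mM Mg acetate, 80 mM KCl, 2.5 mM DTT, [32P]PPi plus cold PPi equal to ATP. Quenched with EDTA over 1–10 min, PEI-cellulose TLC, phosphorimager. Initial velocities versus varied ATP or methionine fit to Michaelis-Menten.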

Compound in data set [2]: C=C(F)c1sc(CNCCCNc2cc(=O)c3ccccc3[nH]2)c(C)c1Br
The experiment in a line: Ratio of Kcat to Km for Staphylococcus aureus MetRS G54A A64P mutant in presence of methionine. The method in brief:
(§2)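 Purified recombinant S. aureus MetRS (30 nM) was assayed by ATP:PPi exchange at 30°C in Tris pH 8.0 with Mg acetate, KCl and DTT. [32P]PPi was matched to ATP, and ATP or methionine was varied. Time points from 1 to 10 min were quenched with EDTA, separated by PEI-cellulose TLC and read by phosphorimager. Initial rates were fitted to Michaelis-Menten.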

Compound in data set [3]: C=C(F)c1sc(CNCCCNc2cc(=O)c3ccccc3[nH]2)c(C)c1Br
Description: Ratio of Kcat to Km for Staphylococcus aureus MetRS G54A A64P mutant in presence of ATP. A digest of the protocol: as §2

Compound in data set [4]: C=C(F)c1sc(CNCCCNc2cc(=O)c3ccccc3[nH]2)c(C)c1Br
Description: Activity of Staphylococcus aureus MetRS G54A, A64P mutant by ATP:PPi exchange assay in presence of methionine. The method in brief: as §1

Compound in data set [5]: C=C(F)c1sc(CNCCCNc2cc(=O)c3ccccc3[nH]2)c(C)c1Br
Description: Ratio of Kcat to Km for Staphylococcus aureus MetRS G54A A64P mutant in presence of tRNA. A digest of the protocol: (§3)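 Purified recombinant S. aureus MetRS was assayed by tRNA aminoacylation at 30°C for 1 to 7.5 min to obtain initial rates. Buffer was Tris pH 8.0 with Mg acetate, 2.5 mM ATP, KCl, DTT, BSA, [3H]methionine and crude E. coli tRNA. Reactions were EDTA-stopped, and charged tRNA was read by scintillation proximity with polylysine beads at pH 2.0.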

Compound in data set [6]: C=C(F)c1sc(CNCCCNc2cc(=O)c3ccccc3[nH]2)c(C)c1Br
The experiment in a line: Activity of streptococcus aureus MetRS G54A, A64P mutant by scintillation proximity assay in presence of tRNA. The note with it: Staphylococcus aureus. On the technique in general: SPA uses beads or plates that emit light when radiolabelled molecules are held near them.

Compound in data set [7]: C=C(F)c1sc(CNCCCNc2cc(=O)c3ccccc3[nH]2)c(C)c1Br
Description: Ratio of Kcat to Km for Staphylococcus aureus MetRS I57N I238F mutant in presence of tRNA. A digest of the protocol:
as §3

Compound in data set [8]: C=C(F)c1sc(CNCCCNc2cc(=O)c3ccccc3[nH]2)c(C)c1Br
The experiment in a line: Ratio of Kcat to Km for Staphylococcus aureus MetRS I57N I238F mutant in presence of methionine. The method in brief: as §2

Compound in data set [9]: C=C(F)c1sc(CNCCCNc2cc(=O)c3ccccc3[nH]2)c(C)c1Br
The experiment in a line: Activity of Staphylococcus aureus MetRS I57N, I238F mutant by ATP:PPi exchange assay in presence of ATP. The method in brief:
as §1

Compound in data set [10]: C=C(F)c1sc(CNCCCNc2cc(=O)c3ccccc3[nH]2)c(C)c1Br
Description: Activity of streptococcus aureus MetRS I57N, I238F mutant by scintillation proximity assay in presence of tRNA. The settings on record: Staphylococcus aureus.

Compound in data set [11]: C=C(F)c1sc(CNCCCNc2cc(=O)c3ccccc3[nH]2)c(C)c1Br
Description: Activity of Staphylococcus aureus MetRS I57N, I238F mutant by ATP:PPi exchange assay in presence of methionine. The method in brief: as §1

Compound in data set [12]: C=C(F)c1sc(CNCCCNc2cc(=O)c3ccccc3[nH]2)c(C)c1Br
Description: Ratio of Kcat to Km for Staphylococcus aureus MetRS I57N I238F mutant in presence of ATP. A digest of the protocol: as §2

Compound in data set [13]: C=C(F)c1sc(CNCCCNc2cc(=O)c3ccccc3[nH]2)c(C)c1Br
Description: Activity of streptococcus aureus MetRS I57N, A247E mutant by scintillation proximity assay in presence of tRNA. The note with it: Staphylococcus aureus.

Compound in data set [14]: C=C(F)c1sc(CNCCCNc2cc(=O)c3ccccc3[nH]2)c(C)c1Br
The experiment in a line: Activity of Staphylococcus aureus MetRS I57N, A247E mutant by ATP:PPi exchange assay in presence of methionine. A digest of the protocol:
as §1

Compound in data set [15]: C=C(F)c1sc(CNCCCNc2cc(=O)c3ccccc3[nH]2)c(C)c1Br
The experiment in a line: Activity of Staphylococcus aureus MetRS I57N, A247E mutant by ATP:PPi exchange assay in presence of ATP. The method in brief: as §1

Compound in data set [16]: C=C(F)c1sc(CNCCCNc2cc(=O)c3ccccc3[nH]2)c(C)c1Br
The experiment in a line: Ratio of Kcat to Km for Staphylococcus aureus MetRS I57N A247E mutant in presence of ATP. A digest of the protocol:
as §2

Compound in data set [17]: C=C(F)c1sc(CNCCCNc2cc(=O)c3ccccc3[nH]2)c(C)c1Br
The experiment in a line: Ratio of Kcat to Km for Staphylococcus aureus MetRS I57N A247E mutant in presence of methionine. A digest of the protocol: as §2

Compound in data set [18]: C=C(F)c1sc(CNCCCNc2cc(=O)c3ccccc3[nH]2)c(C)c1Br
The experiment in a line: Ratio of Kcat to Km for Staphylococcus aureus MetRS I57N A247E mutant in presence of tRNA. A digest of the protocol: as §3

B1: Methionine--tRNA ligase (Staphylococcus aureus subsp. aureus MW2), Q8NY00 G54A,A64P (protein)
chain: MAKETFYITTPIYYPSGNLHIGHAYSTVAGDVIARYKRMQGYDVRYLTGTDEHAQKIQEKAQKPGKTEIEYLDEMIAGIKQLWAKLEISNDDFIRTTEERHKHVVEQVFERLLKQGDIYLGEYEGWYSVPDETYYTESQLVDPQYENGKIIGGKSPDSGHEVELVKEESYFFNISKYTDRLLEFYDQNPDFIQPPSRKNEMINNFIKPGLADLAVSRTSFNWGVHVPSNPKHVVYVWIDALVNYISALGYLSDDESLFNKYWPADIHLMAKEIVRFHSIIWPILLMALDLPLPKKVFAHGWILMKDGKMSKSKGNVVDPNILIDRYGLDATRYYLMRELPFGSDGVFTPEAFVERTNFDLANDLGNLVNRTISMVNKYFDGELPAYQGPLHELDEEMEAMALETVKSYTESMESLQFSVALSTVWKFISRTNKYIDETTPWVLAKDDSQKDMLGNVMAHLVENIRYAAVLLRPFLTHAPKEIFEQLNINNPQFMEFSSLEQYGVLTESIMVTGQPKPIFPRLDSEAEIAYIKESMQPPATEEEKEEIPSKPQIDIKDFDKVEIKAATIINAEHVKKSDKLLKIQVDLDSEQRQIVSGIAKFYTPDDIIGKKVAVVTNLKPAKLMGQKSEGMILSAEKDGVLTLVSLPSAIPNGAVIK
As usually defined, the Km is the substrate concentration at which the rate is half of its maximum. The kcat/Km is the turnover number divided by the Michaelis constant. Usually kcat stands for the maximal rate divided by the concentration of active sites. On to B1, for which the figures for the Michaelis-Menten constant (Km) in [1], in data set [4] and in data set [6] were 760 µM, 1070 µM and 0.57 µM, respectively. The kcat/Km worked out at 1000 M⁻¹ s⁻¹ in data set [2], 1000 M⁻¹ s⁻¹ in data set [3] and 2000 M⁻¹ s⁻¹ in data set [5]. Further, the kcat in data set [4] is 1 s⁻¹; in data set [6], 0.001 s⁻¹.

B2: Methionine--tRNA ligase (Staphylococcus aureus subsp. aureus MW2), Q8NY00 I57N,I238F (protein)
chain: MAKETFYITTPIYYPSGNLHIGHAYSTVAGDVIARYKRMQGYDVRYLTGTDEHGQKNQEKAQKAGKTEIEYLDEMIAGIKQLWAKLEISNDDFIRTTEERHKHVVEQVFERLLKQGDIYLGEYEGWYSVPDETYYTESQLVDPQYENGKIIGGKSPDSGHEVELVKEESYFFNISKYTDRLLEFYDQNPDFIQPPSRKNEMINNFIKPGLADLAVSRTSFNWGVHVPSNPKHVVYVWFDALVNYISALGYLSDDESLFNKYWPADIHLMAKEIVRFHSIIWPILLMALDLPLPKKVFAHGWILMKDGKMSKSKGNVVDPNILIDRYGLDATRYYLMRELPFGSDGVFTPEAFVERTNFDLANDLGNLVNRTISMVNKYFDGELPAYQGPLHELDEEMEAMALETVKSYTESMESLQFSVALSTVWKFISRTNKYIDETTPWVLAKDDSQKDMLGNVMAHLVENIRYAAVLLRPFLTHAPKEIFEQLNINNPQFMEFSSLEQYGVLTESIMVTGQPKPIFPRLDSEAEIAYIKESMQPPATEEEKEEIPSKPQIDIKDFDKVEIKAATIINAEHVKKSDKLLKIQVDLDSEQRQIVSGIAKFYTPDDIIGKKVAVVTNLKPAKLMGQKSEGMILSAEKDGVLTLVSLPSAIPNGAVIK
B2: the catalytic efficiency (kcat/Km) in data set [7] is 74000 M⁻¹ s⁻¹; in data set [8] it was 150000 M⁻¹ s⁻¹; in data set [12], 8000 M⁻¹ s⁻¹. The Michaelis constant (Km) in [9] was found to be 1610 µM; in data set [10] it was 0.89 µM; in data set [11], 85 µM. The results for the catalytic constant (kcat) in [10] and in data set [11] were 0.066 s⁻¹ and 13 s⁻¹, respectively.

B3: Methionine--tRNA ligase (Staphylococcus aureus subsp. aureus MW2), Q8NY00 I57N,A247E (protein)
chain: MAKETFYITTPIYYPSGNLHIGHAYSTVAGDVIARYKRMQGYDVRYLTGTDEHGQKNQEKAQKAGKTEIEYLDEMIAGIKQLWAKLEISNDDFIRTTEERHKHVVEQVFERLLKQGDIYLGEYEGWYSVPDETYYTESQLVDPQYENGKIIGGKSPDSGHEVELVKEESYFFNISKYTDRLLEFYDQNPDFIQPPSRKNEMINNFIKPGLADLAVSRTSFNWGVHVPSNPKHVVYVWIDALVNYISELGYLSDDESLFNKYWPADIHLMAKEIVRFHSIIWPILLMALDLPLPKKVFAHGWILMKDGKMSKSKGNVVDPNILIDRYGLDATRYYLMRELPFGSDGVFTPEAFVERTNFDLANDLGNLVNRTISMVNKYFDGELPAYQGPLHELDEEMEAMALETVKSYTESMESLQFSVALSTVWKFISRTNKYIDETTPWVLAKDDSQKDMLGNVMAHLVENIRYAAVLLRPFLTHAPKEIFEQLNINNPQFMEFSSLEQYGVLTESIMVTGQPKPIFPRLDSEAEIAYIKESMQPPATEEEKEEIPSKPQIDIKDFDKVEIKAATIINAEHVKKSDKLLKIQVDLDSEQRQIVSGIAKFYTPDDIIGKKVAVVTNLKPAKLMGQKSEGMILSAEKDGVLTLVSLPSAIPNGAVIK
For the protein B3, the Km in data set [13] came to 0.45 µM; in [14], 250 µM; in [15] it was 2230 µM. Besides, the kcat was found to be 0.008 s⁻¹ in data set [13] and 11 s⁻¹ in data set [14]. The kcat/Km in [16] came out at 5000 M⁻¹ s⁻¹; in data set [17] it was 40000 M⁻¹ s⁻¹; in data set [18], 18000 M⁻¹ s⁻¹.

(Values after ChEMBL document CHEMBL1629614, “Inhibition of methionyl-tRNA synthetase by REP8839 and effects of resistance mutations on enzyme activity” (Antimicrob Agents Chemother, 2009).)
